Experimental data published in ChEMBL document CHEMBL1130175, “Sulfated galactocerebrosides as potential antiinflammatory agents” (J Med Chem, 1997).

Target: T1, P-selectin (Homo sapiens, UniProt P16109)
T1 sequence (P16109 whole entry): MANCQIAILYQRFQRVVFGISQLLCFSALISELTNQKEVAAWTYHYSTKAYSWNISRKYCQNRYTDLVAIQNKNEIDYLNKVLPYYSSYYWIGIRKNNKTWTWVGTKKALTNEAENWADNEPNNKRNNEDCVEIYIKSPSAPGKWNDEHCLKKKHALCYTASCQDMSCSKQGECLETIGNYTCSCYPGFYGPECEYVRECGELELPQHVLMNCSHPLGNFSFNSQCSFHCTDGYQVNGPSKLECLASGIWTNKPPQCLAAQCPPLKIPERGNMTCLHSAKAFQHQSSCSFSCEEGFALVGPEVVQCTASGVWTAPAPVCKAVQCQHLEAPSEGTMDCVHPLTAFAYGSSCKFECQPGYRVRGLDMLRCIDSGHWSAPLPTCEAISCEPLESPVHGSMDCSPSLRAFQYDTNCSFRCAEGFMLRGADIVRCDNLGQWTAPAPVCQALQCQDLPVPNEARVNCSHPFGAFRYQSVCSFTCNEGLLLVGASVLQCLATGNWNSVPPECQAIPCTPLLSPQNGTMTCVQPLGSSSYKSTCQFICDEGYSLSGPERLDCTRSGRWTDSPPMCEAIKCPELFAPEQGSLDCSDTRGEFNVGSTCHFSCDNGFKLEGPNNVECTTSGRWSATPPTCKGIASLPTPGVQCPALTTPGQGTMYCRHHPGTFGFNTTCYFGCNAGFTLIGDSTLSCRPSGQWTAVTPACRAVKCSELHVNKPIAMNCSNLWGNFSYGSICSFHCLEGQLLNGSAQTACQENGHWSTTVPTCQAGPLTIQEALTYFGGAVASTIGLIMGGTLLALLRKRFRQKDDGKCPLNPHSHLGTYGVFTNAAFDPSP
Test: In vitro inhibitory concentration against Selectin P in a cell-free binding assay
Summary of the method: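 Soluble P-selectin receptor globulin (lectin, EGF and two complement repeat domains fused to an Ig tail), premixed with HRP-conjugated goat anti-human IgG. The complex was incubated on sulfatide-coated ELISA plates with or without test compound, 0.5% DMSO final. Read-out was TMB colour at 450 nm. Eight 2-fold dilutions were tested, mean of duplicates, and IC50 was interpolated from the linear part of the log dose-response curve.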

| SMILES | IC50 [nM] |
| --- | --- |
| CCCCCCCCCCCCC/C=C/[C@@H](O)[C@H](CO[C@@H]1O[C@@H](COS(=O)(=O)O)[C@@H](O)[C@H](O)[C@@H]1O)NC(=O)CCCCCCCCCCCCCCC | 12000 |
| CCCCCCCCCCCCC/C=C\C(O)C(CO)NC(=O)O[C@@H]1O[C@H](CO)[C@H](O)[C@H](O)[C@H]1O (some centres not stated) [GALACTOCEREBROSIDE] | > 50000 |
| CCCCCCCCCCCCC/C=C/[C@@H](O)[C@H](CO[C@@H]1O[C@@H](COS(=O)(=O)O)[C@@H](OS(=O)(=O)O)[C@H](O)[C@@H]1O)NC(=O)CCCCCCCCCCCCCCC | 1700 |
| CCCCCCCCCCCCC/C=C/[C@@H](O)[C@H](CO[C@@H]1O[C@@H](CO)[C@@H](OS(=O)(=O)O)[C@H](O)[C@@H]1O)NC(=O)CCCCCCCCCCCCCCC | 12500 |
| CCCCCCCCCCCCC/C=C/[C@@H](O)[C@H](CO[C@@H]1O[C@@H](COS(=O)(=O)O)[C@@H](O)[C@H](OS(=O)(=O)O)[C@@H]1O)NC(=O)CCCCCCCCCCCCCCC | 2400 |
| CCCCCCCCCCCCC/C=C/[C@@H](O)[C@H](CO[C@@H]1O[C@@H](CO)[C@@H](O)[C@H](O)[C@@H]1OS(=O)(=O)O)NC(=O)CCCCCCCCCCCCCCC | 2500 |

The next molecules have a lower IC50 than those just listed; values first:

| IC50 [nM] | SMILES |
| --- | --- |
| 1300 | CCCCCCCCCCCCC/C=C/[C@@H](OC(=O)c1ccccc1)[C@H](CO[C@@H]1O[C@@H](COS(=O)(=O)O)[C@@H](OC(C)=O)[C@H](OS(=O)(=O)O)[C@@H]1OC(=O)c1ccccc1)NC(=O)CCCCCCCCCCCCCCC |
| 1200 | CCCCCCCCCCCCC/C=C/[C@@H](O)[C@H](CO[C@@H]1O[C@@H](COS(=O)(=O)O)[C@@H](O)[C@H](O)[C@@H]1OS(=O)(=O)O)NC(=O)CCCCCCCCCCCCCCC |
| 900 | CCCCCCCCCCCCC/C=C/[C@@H](OC(=O)c1ccccc1)[C@H](CO[C@@H]1O[C@@H](COS(=O)(=O)O)[C@@H](O)[C@H](O)[C@@H]1OS(=O)(=O)O)NC(=O)CCCCCCCCCCCCCCC |
| 600 | CCCCCCCCCCCCC/C=C/[C@@H](O)[C@H](CO[C@@H]1O[C@@H](CO)[C@@H](O)[C@H](OS(=O)(=O)O)[C@@H]1O)NC(=O)CCCCCCCCCCCCCCC |
| 100 | CCCCCCCCCCCCC/C=C/[C@@H](OC(=O)c1ccccc1)[C@H](CO[C@@H]1O[C@@H](CO)[C@@H](O)[C@H](OS(=O)(=O)O)[C@@H]1OS(=O)(=O)O)NC(=O)CCCCCCCCCCCCCCC |
| 100 | CCCCCCCCCCCCC/C=C/[C@@H](O)[C@H](CO[C@@H]1O[C@@H](CO)[C@@H](O)[C@H](OS(=O)(=O)O)[C@@H]1OS(=O)(=O)O)NC(=O)CCCCCCCCCCCCCCC |
